According to publication PMC3535304 (Bioorganic & medicinal chemistry, 2012):
“Also recorded” adds a separate entry of the source. Read-outs that look alike come from different tables or passages of the source.

Legend:
CEM cells = test: Cell growth inhibition, parental line of drug resistant pair; type: cell-based; details: Homo sapiens, CCRF-CEM, read-out: IC50 (cell growth inhibition)
CEM^Vbl100 cells = test: Cell growth inhibition, drug resistant cell line; type: cell-based; details: Homo sapiens, CEM/VBL100, read-out: IC50 (cell growth inhibition)
Outline: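 Growth inhibition was read by MTT after 72 h exposure to a range of test-compound concentrations at 37 °C in 5% CO₂. DMSO was ≤0.25% final.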

bovine brain tubulin = bovine brain tubulin (Bos taurus, UniProt P81947+Q6B856); test: Inhibition of tubulin polymerization; type: biochemical; details: read-out: Tubulin assembly IC50; tubulin at 10 μM, 20 min incubation
HeLa cells [1] = details: read-out: IC50 (cell growth inhibition), mean ± SE, ref [12]; cited from earlier work
A549 cells = details: read-out: IC50 (cell growth inhibition), cited from earlier work
HL-60 cells = details: read-out: IC50 (cell growth inhibition); HL-60, mean ± SE; ref [12]; cited from earlier work
Jurkat cells [2] = details: read-out: IC50 (cell growth inhibition), mean ± SE, ref [12]; cited from earlier work
MCF-7 cells [3] = details: read-out: IC50 (cell growth inhibition); MCF-7, mean ± SE; ref [12]; cited from earlier work
HT-29 cells [4] = details: read-out: IC50 (cell growth inhibition); HT-29, mean ± SE; ref [12]; cited from earlier work
MCF-7 cells [5] = test: In vitro antiproliferative assay; type: cell-based, human; details: 3e vs 2e, 3b vs 2b
HT-29 cells [6] = test: In vitro antiproliferative assay; type: cell-based, human; details: 3d vs 2d, 3e vs 2e
[7] = test system: six human cancer cell lines (HeLa, A549, HL-60, Jurkat, MCF-7, HT-29); test: Antiproliferative activity across the panel of six human cancer cell lines; type: cell-based; details: read-out: IC50 values against the six cell lines (range)
Outline: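 Jurkat and HL-60 cells were grown in RPMI-1640; MCF-7, A549, HeLa and HT-29 in DMEM; all media had 10% FBS plus penicillin/streptomycin. Cells were seeded at 8 × 10³/well, held 18 h at 37 °C in 5% CO₂, then given fresh medium with test compound (DMSO stocks, ≤0.25% final) for 72 h. Viability was read by MTT. […] Mean ± SE, ≥3 experiments.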

HeLa cells [8] = test: Flow cytometric analysis of cell cycle distribution; type: cell-based, human; details: 24 h, range tested 31 to 500 nM
Outline: (§1)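 Exponentially growing cells (5 × 10⁵) were treated 24 h with test compound at 31–500 nM. They were then fixed in ice-cold 70% ethanol and treated with lysis buffer containing RNase A and 0.1% Triton X-100. DNA was stained with propidium iodide and content measured by flow cytometry, with cycle phases taken from DNA histograms. Mean ± SEM of three independent experiments.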

HeLa cells [9] = test: Annexin-V/PI apoptosis assay; type: cell-based, human; details: 250 or 500 nM, 24 or 48 h
Outline: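 HeLa cells exposed to test compound for 24 or 48 h, then labelled with annexin-V-FITC (kit protocol) and propidium iodide together. Red (PI) and green (FITC) fluorescence read by flow cytometry. Maximum DMSO 0.25%. Mean ± SEM of three independent experiments.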

caspase-3 = test: Western blot analysis in HeLa cells; type: cell-based, human; details: 24 and 48 h
Outline: (§2)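 HeLa cells were exposed to test compound for 24 or 48 h, washed in cold PBS, and lysed on ice for 30 min. Cleared lysate (20 μg protein, BCA) was run on 7.5–15% SDS-PAGE and moved to PVDF. Primary antibodies (2 h, room temperature) were procaspase-2, cleaved caspase-8, cleaved caspase-3, PARP and cyclin B1, followed by peroxidase secondary and ECL. Membranes were reprobed for β-actin.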

caspase-9 = test: Western blot analysis in HeLa cells; type: cell-based, human; details: data not shown
caspase-8 = test: Western blot analysis in HeLa cells; type: cell-based, human; details: 24 or 48 h
Outline: as §2

caspase-2 = test: Western blot analysis in HeLa cells; type: cell-based, human; details: 24 or 48 h
Outline: as §2

cyclin B = test: Western blot analysis in HeLa cells; type: cell-based, human; details: 48 h
Outline: as §2

[10] = test system: mitochondrial polarization and ROS production; test: Mitochondrial functions; type: cell-based; details: data not shown
LoVo cells = details: read-out: IC50 (cell growth inhibition), ref [8]; cited from earlier work
LoVo^Doxo cells = details: IC50 LoVo^Doxo / IC50 LoVo; ref [8]; cited from earlier work
Jurkat cells [11] = test: In vitro antiproliferative assay; type: cell-based; details: Homo sapiens, 72 h, read-out: IC50 (cell growth inhibition)
Outline: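 Jurkat cells were grown in RPMI-1640 with 10% FBS, penicillin G (115 units/mL) and streptomycin (115 μg/mL). Cells were seeded at 8 × 10³ per well and held 18 h at 37 °C in 5% CO₂. Medium was then replaced with fresh medium containing the test compound (DMSO ≤0.25% final) at various concentrations for 72 h. Viability was read by MTT.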

A549-T12 cells = details: ref [8], cited from earlier work
Jurkat cells [12] = test: Flow cytometric analysis of cell cycle distribution; type: cell-based, human; details: 24 h
Outline: as §1

Sequence of bovine brain tubulin (Q6B856 whole entry): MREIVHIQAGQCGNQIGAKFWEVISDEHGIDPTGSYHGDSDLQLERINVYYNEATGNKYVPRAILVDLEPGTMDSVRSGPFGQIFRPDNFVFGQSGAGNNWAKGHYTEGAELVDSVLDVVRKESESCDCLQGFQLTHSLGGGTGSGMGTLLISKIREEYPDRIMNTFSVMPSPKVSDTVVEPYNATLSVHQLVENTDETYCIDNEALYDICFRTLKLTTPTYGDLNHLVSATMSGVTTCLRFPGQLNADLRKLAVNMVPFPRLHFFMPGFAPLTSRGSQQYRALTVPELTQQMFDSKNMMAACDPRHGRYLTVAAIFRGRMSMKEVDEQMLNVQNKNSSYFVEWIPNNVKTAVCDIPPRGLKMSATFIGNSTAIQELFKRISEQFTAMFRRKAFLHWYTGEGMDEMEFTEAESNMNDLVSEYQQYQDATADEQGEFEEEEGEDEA
Sequence of bovine brain tubulin (P81947 whole entry): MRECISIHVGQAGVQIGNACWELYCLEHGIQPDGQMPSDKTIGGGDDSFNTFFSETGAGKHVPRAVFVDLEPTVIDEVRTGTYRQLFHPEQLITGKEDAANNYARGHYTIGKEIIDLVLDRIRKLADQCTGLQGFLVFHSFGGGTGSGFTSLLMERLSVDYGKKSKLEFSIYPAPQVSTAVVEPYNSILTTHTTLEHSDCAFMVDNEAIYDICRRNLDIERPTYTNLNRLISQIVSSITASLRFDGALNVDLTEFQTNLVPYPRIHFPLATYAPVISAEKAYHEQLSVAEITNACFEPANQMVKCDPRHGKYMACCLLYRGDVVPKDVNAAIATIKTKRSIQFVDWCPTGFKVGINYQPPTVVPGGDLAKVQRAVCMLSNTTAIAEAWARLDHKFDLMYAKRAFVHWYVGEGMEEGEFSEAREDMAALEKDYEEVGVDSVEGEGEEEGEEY

Structure (SMILES)	IC50 (bovine brain tubulin) [nM]	IC50 (HeLa cells [1]) [nM]	IC50 (A549 cells; A549, mean ± SE, ref [12]) [nM]	IC50 (HL-60 cells) [nM]	IC50 (Jurkat cells [2]) [nM]	IC50 (MCF-7 cells [3]) [nM]	IC50 (HT-29 cells [4]) [nM]	further results
CC[C@]1(O)C[C@@H]2CN(CCc3c([nH]c4ccccc34)[C@@](C(=O)OC)(c3cc4c(cc3OC)N(C)[C@H]3[C@@](O)(C(=O)OC)[C@H](OC(C)=O)[C@]5(CC)C=CCN6CC[C@]43[C@@H]65)C2)C1 [Vinblastine]								IC50 (CEM cells): 0.8 ± 0.1 nM; IC50 (CEM^Vbl100 cells): 205 ± 46 nM
COc1ccc(-c2sc(N)nc2-c2cc(OC)c(OC)c(OC)c2)cc1 [2d]	1100 ± 70	2.3 ± 0.2	20.2 ± 1.7	3.2 ± 1.2	2.1 ± 0.4	60.9 ± 8.4	11.7 ± 3.9	
COc1cc(-c2nc(N)sc2-c2ccc(C(F)(F)F)cc2)cc(OC)c1OC [2c]		3.2 ± 0.4	357 ± 65	5.1 ± 1.1	8.5 ± 1.2	0.4 ± 0.1	221 ± 50.2	
CNc1nc(-c2cc(OC)c(OC)c(OC)c2)c(-c2ccc(C)cc2)s1 [3b, 4-(3,4,5-Trimethoxyphenyl)-N-methyl-5-p-tolylthiazol-2-amine]								fold more potent than 2-amino counterpart (MCF-7 cells [5]): ~28 fold
CCOc1ccc(-c2sc(N)nc2-c2cc(OC)c(OC)c(OC)c2)cc1 [2e]	610 ± 50	0.03 ± 0.005	0.09 ± 0.01	0.9 ± 0.3	0.14 ± 0.05	44 ± 6.3	38.2 ± 11.4	
CCOc1ccc(-c2sc(NC)nc2-c2cc(OC)c(OC)c(OC)c2)cc1 [3e, 5-(4-Ethoxyphenyl)-4-(3,4,5-trimethoxyphenyl)-N-methylthiazol-2-amine]								fold more potent than 2-amino counterpart (HT-29 cells [6]): 10 fold; IC50 [7]: 1.7 to 38 nM; concentration at which G2/M accumulation was first observed (HeLa cells [8]): 31 nM; induction of apoptotic (annexin-V positive) cells (HeLa cells [9]): Analogous behaviour but with a stronger effect; caspase-3 activation (caspase-3): clear activation of caspase-3; cleavage of caspase-3 substrate PARP (caspase-3): cleavage of the caspase-3 substrate PARP; caspase-9 activation (caspase-9): did not induce activation of caspase-9; caspase-8 activation (appearance of cleavage product) (caspase-8): clear caspase-8 and caspase-2 activation; caspase-2 activation (disappearance of uncleaved protein) (caspase-2): clear caspase-8 and caspase-2 activation; cyclin B expression (cyclin B): slight decrease; effect on mitochondrial polarization and ROS production [10]: did not cause mitochondrial depolarization; also recorded: only slightly affected
COc1cccc2c1C(=O)c1c(O)c3c(c(O)c1C2=O)C[C@@](O)(C(=O)CO)C[C@@H]3O[C@H]1C[C@H](N)[C@H](O)[C@H](C)O1 [Doxorubicin]								IC50 (LoVo cells): 120 ± 30 nM; Resistance ratio (LoVo^Doxo cells): 109.6
CNc1nc(-c2cc(OC)c(OC)c(OC)c2)c(-c2ccc(OC)cc2)s1 [3d, 4-(3,4,5-Trimethoxyphenyl)-5-(4-methoxyphenyl)-N-methylthiazol-2-amine]								fold more potent than 2-amino counterpart (HT-29 cells [6]): 2 fold
COc1ccc(/C=C\c2cc(OC)c(OC)c(OC)c2)cc1O [CA-4, Combretastatin A-4]								IC50 (Jurkat cells [11]): 5 ± 0.6 nM
COc1cc(-c2nc(N)sc2-c2ccc3ccccc3c2)cc(OC)c1OC [2a]	740 ± 10	1.6 ± 0.6	3.8 ± 0.6	2.7 ± 0.3	3.3 ± 0.9	51.2 ± 9.2	23.9 ± 3.9	
CC(=O)O[C@H]1C(=O)[C@@]2(C)[C@H]([C@H](OC(=O)c3ccccc3)[C@]3(O)C[C@H](OC(=O)[C@H](O)[C@@H](NC(=O)c4ccccc4)c4ccccc4)C(C)=C1C3(C)C)[C@]1(OC(C)=O)CO[C@@H]1C[C@@H]2O [Taxol]								IC50 (A549 cells; A549, ref [8]): 7.2 ± 0.1 nM; Resistance ratio (A549-T12 cells; IC50 A549-T12 / IC50 A549): 10.4; IC50 (A549-T12 cells; read-out: IC50 (cell growth inhibition), A549-T12): 75.2 ± 12.5 nM
COc1cc(-c2nc(C)sc2-c2ccc3ccccc3c2)cc(OC)c1OC [3k, 4-(3,4,5-Trimethoxyphenyl)-2-methyl-5-(naphthalen-2-yl)thiazole]								concentration at which G2/M accumulation was first observed (HeLa cells [8]): 125 nM; concentration at which G2/M accumulation was first observed (Jurkat cells [12]): 125 nM; induction of apoptotic (annexin-V positive) cells (HeLa cells [9]): significant induction of apoptotic cells; caspase-3 activation (caspase-3): clear activation of caspase-3; cleavage of caspase-3 substrate PARP (caspase-3): cleavage of the caspase-3 substrate PARP; caspase-9 activation (caspase-9): did not induce activation of caspase-9; caspase-8 activation (appearance of cleavage product) (caspase-8): clear caspase-8 and caspase-2 activation; caspase-2 activation (disappearance of uncleaved protein) (caspase-2): clear caspase-8 and caspase-2 activation; effect on mitochondrial polarization and ROS production [10]: only slightly affected
COc1cc(-c2nc(N)sc2-c2ccc(C)cc2)cc(OC)c1OC [2b]	440 ± 10	0.73 ± 0.2	42.8 ± 5.7	3.9 ± 1.1	3.9 ± 0.6	280 ± 69.8	12.4 ± 5.1	
